Experimental data as given in article PMC3644109 (Nature Communications, 2013).

Key:
AtALMT9 [1] = molecular target: T1, AtALMT9 (Arabidopsis thaliana, UniProt Q9LS46); experiment: patch clamp of excised cytosolic-side-out vacuolar patches, Hill fit; type: cell-based
T1 sequence (Q9LS46 1-598): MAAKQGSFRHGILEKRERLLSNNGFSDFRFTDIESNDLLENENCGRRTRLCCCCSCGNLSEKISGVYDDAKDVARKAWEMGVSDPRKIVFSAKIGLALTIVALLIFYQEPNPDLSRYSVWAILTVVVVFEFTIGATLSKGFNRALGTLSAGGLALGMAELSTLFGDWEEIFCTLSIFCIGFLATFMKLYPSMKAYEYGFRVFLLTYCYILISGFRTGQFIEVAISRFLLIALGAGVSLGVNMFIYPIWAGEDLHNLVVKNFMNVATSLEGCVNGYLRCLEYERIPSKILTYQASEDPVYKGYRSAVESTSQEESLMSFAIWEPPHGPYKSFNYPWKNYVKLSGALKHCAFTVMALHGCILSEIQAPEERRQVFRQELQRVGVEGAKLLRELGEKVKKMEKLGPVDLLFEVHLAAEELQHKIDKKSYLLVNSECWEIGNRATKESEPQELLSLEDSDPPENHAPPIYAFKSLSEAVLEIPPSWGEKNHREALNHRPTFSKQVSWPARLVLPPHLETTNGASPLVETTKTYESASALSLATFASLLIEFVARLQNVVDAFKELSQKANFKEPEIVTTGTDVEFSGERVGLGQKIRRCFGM

AtALMT9 [2] = molecular target: T1, AtALMT9; experiment: patch clamp of excised cytosolic-side-out vacuolar patches, chloride current; type: biochemical; conditions: activator; 1 mM cytosolic; 100 mM chloride bath, pH 7.5
In short: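 Vacuoles came from transiently transformed N. benthamiana leaves expressing the channel (2–3 days post-agroinfiltration) and were released from mesophyll protoplasts by EDTA and mild osmotic shock. Excised cytosolic-side-out patches (seal >2 GΩ) were held in symmetrical chloride: pipette 100 mM HCl pH 6, bath 100 mM HCl, 3 mM MgCl₂, 0.1 mM CaCl₂ pH 7.5. Test compound was perfused on the cytosolic side. Steady currents were compared at -120 mV, before versus after.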

AtALMT9 [3] = molecular target: T1, AtALMT9; experiment: patch clamp of excised cytosolic-side-out vacuolar patches, chloride current; type: biochemical; conditions: activator, not permeant, -120 mV, chloride bath, pH 7.5
[4] = substrate: O=C(O)C[C@H](O)C(=O)O; experiment: cells, lysate or membranes; conditions: malate transport into vacuole

## O=C(O)C[C@H](O)C(=O)O [malate]
AtALMT9 [1]
  EC50: 300 µM

## O=C(O)CC(=O)C(=O)O [oxaloacetate]
AtALMT9 [2]
  fold increase of chloride current at 1 mM: 2.0±0.2 fold

## O=C(O)c1cccc(C(=O)O)c1 [isophtalate]
AtALMT9 [3]
  fold increase of chloride current: 2.1±0.1 fold

## O=C(O)/C=C/C(=O)O [fumarate]
AtALMT9 [2]
  fold increase of chloride current at 1 mM: 5.7±0.4 fold

B1: AtALMT9 (Arabidopsis thaliana) (protein)
chain: MAAKQGSFRHGILEKRERLLSNNGFSDFRFTDIESNDLLENENCGRRTRLCCCCSCGNLSEKISGVYDDAKDVARKAWEMGVSDPRKIVFSAKIGLALTIVALLIFYQEPNPDLSRYSVWAILTVVVVFEFTIGATLSKGFNRALGTLSAGGLALGMAELSTLFGDWEEIFCTLSIFCIGFLATFMKLYPSMKAYEYGFRVFLLTYCYILISGFRTGQFIEVAISRFLLIALGAGVSLGVNMFIYPIWAGEDLHNLVVKNFMNVATSLEGCVNGYLRCLEYERIPSKILTYQASEDPVYKGYRSAVESTSQEESLMSFAIWEPPHGPYKSFNYPWKNYVKLSGALKHCAFTVMALHGCILSEIQAPEERRQVFRQELQRVGVEGAKLLRELGEKVKKMEKLGPVDLLFEVHLAAEELQHKIDKKSYLLVNSECWEIGNRATKESEPQELLSLEDSDPPENHAPPIYAFKSLSEAVLEIPPSWGEKNHREALNHRPTFSKQVSWPARLVLPPHLETTNGASPLVETTKTYESASALSLATFASLLIEFVARLQNVVDAFKELSQKANFKEPEIVTTGTDVEFSGERVGLGQKIRRCFGM
[4]
  Km: 27 mM
